Drawing on ChEMBL document CHEMBL4513216, “Probing the Open Global Health Chemical Diversity Library for Multistage-Active Starting Points for Next-Generation Antimalarials” (ACS Infect Dis, 2020), this text covers cytotoxicity for 72 compounds.

The structures appear in SMILES notation.

A short description of the data set: Toxicity liver stage against HepG2, at 10uM. It counts as cell-based. Also noted: test concentration 10 uM, cell line HepG2-A16-CD81EGFP. The note with it: human, HepG2-A16-CD81EGFP cells; read-out: INHIBITION
The essentials:
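Uninfected HepG2-A16-CD81EGFP cells, 3 × 10^3 per well, 1536-well, plated on prespotted compound at 10 μM final, parasite-free screening media added to match infected plates; puromycin 10 μM positive, DMSO 0.5% negative; run in parallel with 48 h PbLuc assay at 37 °C, 5% CO2; viability by CellTiter-Glo luminescence, normalized to controls.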
`Cn1cc(Br)cc1C(=O)NC1(C#N)CC1`: the cytotoxicity at 10 µM was 21.8%.
`CNc1ncc(C(=O)N2CC[C@@](O)(C3CCOCC3)[C@H](C)C2)cn1`: the cytotoxicity at 10 µM amounted to 4.56%.
To `O=C(NC[C@H]1Cn2c(-c3ccccc3)cnc2CO1)C1CC1` belongs -3.01%.
In the case of `Cc1nc(NCC2CCOCC2)cc(C2CCN2S(C)(=O)=O)n1` (configuration not stated) it was 2.58%; in that of `CCn1c(C)cc(C(=O)N2CCCC(c3nc(C)no3)C2)c1C` (configuration not stated), -3.39%.
For the compound `Cc1nc(COc2cccc(C#N)c2)no1`, the cytotoxicity at 10 µM was -0.513%.
To `CC(C)CN1C(=O)COC[C@@H]1[C@H](O)c1ccc(NC(=O)C2CC2)cc1` belongs 5.76%; to `Cc1cc(-c2cnn(CCNC(=O)c3cnn(C)c3)c2C2CC2)on1`, -5.58%.
In the case of `COc1cccc2c1OCCCN(Cc1ccc(C(N)=O)c(=O)[nH]1)C2` it was 4.82%.
In the case of `CC(C)n1c(=O)c2sccc2n(CC(=O)Nc2cccc(Cl)c2)c1=O` it was 8.93%.
As for `CN(CC(=O)N1CCC(C(O)c2ccccc2)CC1)c1cnccn1` (configuration not stated), the cytotoxicity at 10 µM is -2.9%.
In the case of `Cc1nc(C(C)C)sc1C(=O)N(C)Cc1cnn(C)c1` it was 6.45%.
On to `Cc1cc(C)cc(C(C(=O)O)N(C)CCCN2CCOCC2)c1` (configuration not stated), for which the cytotoxicity at 10 µM amounted to 6.03%.
For the compound `Cn1ccc(C(=O)Nc2nc(-c3ccc(Cl)cc3)n[nH]2)cc1=O`, the cytotoxicity at 10 µM is -12.3%.
To `CN1CCN(c2ccc3ccc(C(=O)N4CCCO4)cn23)CC1` belongs 13.4%; to `COc1cccn(CC(=O)N(C)CCC2CCOCC2)c1=O`, -19%.
Consider `CC(C)S(=O)(=O)NCC1CCCN(C(=O)c2ccc3c(c2)OCCO3)C1` (configuration not stated), for which the cytotoxicity at 10 µM was -35.2%.
Regarding `CCOC[C@@H]1CCC[C@]12CN(S(=O)(=O)c1cn(C)cn1)CCO2`, the cytotoxicity at 10 µM amounted to 5.7%.
To `Cc1nn(C)c2cnn(CCCNS(=O)(=O)Cc3ccccc3)c12` belongs 0.999%; to `O=C(CC1COCCN1S(=O)(=O)c1ccccc1)NCc1ccccn1` (configuration not stated), 4.48%.
In the case of `Cn1ccnc1-c1cn(CCCc2csc(N)n2)nn1` it was 0.963%.
To `CN(Cc1ccccc1)CC(O)Cn1cnc2ccsc2c1=O` (configuration not stated) belongs -2.89%; to `CCCc1cc(=O)[nH]c2nnc(SCC(C)=O)n12`, 7.29%; to `CCc1cc(-c2ccnc3c2ccn3C)nc(N2CCOCC2)n1`, -7.09%.
With `CCN(CC)c1ccc(NC(=O)NCC2(C(N)=O)CCOCC2)cn1`, the cytotoxicity at 10 µM was determined as 7.15%.
Take `CC(=O)N1CCC(Cc2cnc(-c3c(C)n[nH]c3C)cn2)C1` (configuration not stated): the cytotoxicity at 10 µM is -1.88%.
As to `Cc1nnnn1CCC(=O)N1CCC2(CCC(=O)N(CC3CC3)C2)CC1`, the cytotoxicity at 10 µM was 4.17%.
To `CC(C)CN(Cc1ccc(C(F)(F)F)nc1)Cc1cnn(C)c1` belongs 1.42%; to `CC(C)(C)OC(=O)N1CSC[C@@H]1C(=O)NCc1ccsc1`, 8.77%; to `CN1CC(NC(=O)Cc2csc(C(C)(C)C)n2)CCC1=O` (configuration not stated), 1.82%.
In the case of `CN(C)C(=O)CO[C@H]1CO[C@@]2(CCN(Cc3ccoc3)C2)C1` it was -111%; in that of `CCC(C)(NCc1nnc(C(C)(C)C)o1)c1nccs1` (configuration not stated), 19.2%; in that of `CN(C)CC1CN(Cc2c(Cl)ccc3cccnc23)CCO1` (configuration not stated), 4.2%.
Take `CC1(C(N)=O)CN(CC2CCC2)CCO1` (configuration not stated): the cytotoxicity at 10 µM stood at 2.04%.
To `CNc1cccc(CC2COCCN(C(=O)c3cncs3)C2)n1` (configuration not stated) belongs 6.42%.
To `Cc1cccc(CN2CCCC2c2cccc(Nc3nccs3)n2)c1` (configuration not stated) belongs 0.81%.
Regarding `CCOC(C)C(=O)Nc1ccnn1-c1ccccc1C` (configuration not stated), the cytotoxicity at 10 µM was -7.89%.
In the case of `CN1CCCC(Cc2cncc(Br)c2)CC1` (configuration not stated) it was -5.95%; in that of `CN(C)CC1(O)CCCN(c2nc(-c3ccccc3)no2)CC1` (configuration not stated), -4.6%; in that of `CCC(C(=O)N1CCS(=O)(=O)CC1)n1cccn1` (configuration not stated), 1.28%.
In the case of `CCN(CC)C(=O)CSc1nc2c(cnn2CCO)c(=O)[nH]1` it was 1.29%; in that of `CN1CCC(N(CCc2ccccc2)Cc2noc(C3CC3)n2)CC1`, -3.49%.
In the case of `CC(C)n1cnnc1CN(C)CC1CCOC1` (configuration not stated) it was 11.3%.
Take `Cc1ccc(CN2CCOC3(CCCN(C(=O)c4ccco4)C3)C2)o1` (configuration not stated): the cytotoxicity at 10 µM is -3.27%.
Regarding `N#Cc1cc2c(nc1SCc1cc(O)nc(O)n1)CCCCC2`, the cytotoxicity at 10 µM was 4.97%.
To `Cc1cnc(NC(=O)CSC2CCc3ccccc3NC2=O)s1` (configuration not stated) belongs -2.34%.
In the case of `COc1ccnc(NC(Cc2ccccc2)C(N)=O)n1` (configuration not stated), the cytotoxicity at 10 µM was 20.7%.
To `O=C(NCC1CCS(=O)(=O)C1)c1ccco1` (configuration not stated) belongs -7%; to `CC(Sc1nnc(C2CC2)n1CC(N)=O)c1ccc(Cl)cc1` (configuration not stated), 7.72%.
As to `O=C(Nc1cccnc1N1CCCC1)C1CCS(=O)(=O)C1` (configuration not stated), the cytotoxicity at 10 µM was -13.1%.
With `Cc1noc(C)c1CN1CC[C@H]2OCC[C@@H](C(=O)NCC3CC3)[C@H]2C1`, the cytotoxicity at 10 µM was determined as 1.27%.
To `Cc1nccc(C2(C)CCCNC2)n1` (configuration not stated) belongs 9.22%; to `CC(C)COCC(NC(=O)c1cc[nH]n1)c1ccco1` (configuration not stated), -4.72%; to `N#Cc1ccc(OCCNc2cccc(C(=O)N3CCOCC3)c2)cc1`, -2.96%.
In the case of `COc1ccc(CN2CCCCCC2c2cccs2)c(O)c1` (configuration not stated) it was 3.6%.
Turning to `COCCNC(=O)CN(C)C(C)c1nc(C)no1` (configuration not stated), the cytotoxicity at 10 µM is 0.668%.
In the case of `c1ccc(N2CCN(Cc3cnc(C4CCCCO4)nc3)CC2)nc1` (configuration not stated) it was -3%; in that of `Cn1cc(CN2CCC(F)(F)C3(CCN(c4cnccn4)C3)C2)cn1` (configuration not stated), -9.93%.
To `CN(C)C(=O)c1cnc2n1CCN(Cc1ccccc1)C2` belongs 7.05%; to `CC(C)c1nccn1C(C)C(=O)NC1CCN(S(C)(=O)=O)CC1` (configuration not stated), -2.86%.
In the case of `Cc1nnc2n1CCN(C(=O)C1CCN(Cc3ccccc3)CC1)C2` it was 1.28%; in that of `O=C(NCCNc1ncccn1)NCc1cccc(OC(F)F)c1`, -2.64%.
As to `CCOCc1nn(C)c2c1CN(CCO)CC2`, the cytotoxicity at 10 µM is -103%.
To `O=C1[C@H]2CN(C(=O)[C@H]3CCCO3)C[C@H]2CN1CCN1CCCC1` belongs -3.66%; to `Fc1ccccc1CNc1ccnc(C2CCNCC2)c1`, 8.88%.
As for `Cc1nnsc1CNC(=O)c1ccc2c(c1)nc(N1CCOCC1)n2C`, the cytotoxicity at 10 µM is -13.8%.
`Cc1c(C(=O)NC(C)C(C)C)nnn1-c1cccc2c1CCN(C)C2` (configuration not stated): the cytotoxicity at 10 µM is -9.03%.
As for `Cc1cc(C(=O)N2CCCC3(CCCN3Cc3cccnc3)C2)[nH]n1` (configuration not stated), the cytotoxicity at 10 µM worked out at 8.07%.
As to `Cc1occc1C(=O)N1C[C@@H]2CN(S(C)(=O)=O)CCO[C@@H]2C1`, the cytotoxicity at 10 µM is -2.63%.
`CN1CCN(S(=O)(=O)N2CCCCC2CCc2ccc(O)cc2)CC1` (configuration not stated): the cytotoxicity at 10 µM was -1.94%.
For the compound `CCc1ccc(CN(C)Cc2cnc(S(=O)(=O)CC)n2CCOC)cc1`, the cytotoxicity at 10 µM is -2.19%.
To `CN(C)c1cc(C(F)(F)F)cc(-c2ccc(C(=O)O)cc2)n1` belongs 9.15%.
